# Screens: PubChem BioAssay, several laboratories
# A selection: hits, their analogues and other compounds. The true share with any hit is near 1.9%.
# MC4R antagonist = blocks human MC4R cAMP signaling; MC4R-expressing cells, MTII-stimulated cAMP, LANCE TR-FRET; 0.48% of 360,000 active; AID 540295; P32245; inhibition, % at 6.5 µM;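 active = inhibition above its plate's cutoff, the mean of tested wells on that plate plus 3 SD, cut at about 29% in these data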
#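 Assay system: U2OS-MC4R stable cell line; Also added: Melanotan II; Technique: Eu-cAMP/anti-cAMP TR-FRET, emission 671 nm; Times: 30-min compound, 1-h challenge, 1-h detection, room temperature.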
# TLR9-MyD88 inh = inhibitors of human TLR9-MyD88 binding | AID 504734 | Q9NR96+Q99836 | CHO BLA complementation TLR9-MyD88, CCF4 FRET ratio | inhibition, % at 4.98 µM | 0.21% of 340,000 active;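 active = inhibition above the mean over all tested compounds plus 3 SD, cut at about 21% in these data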
# NTR1 agonist = activates human neurotensin receptor 1; AID 493036; activation, % at 20 µM; P30989; 0.17% of 330,000 active; NTR1-U2OS beta-arrestin-GFP spot imaging, agonist mode;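 active = activation at or above 40% of the spot to cytoplasm intensity ratio, with at least 20 cells analyzed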
# MC4R ag barr = agonists of human melanocortin 4 receptor (MC4R) beta-arrestin; U2OS MC4R beta-arrestin complementation, luminescence; percent of melanotan II response, DMSO zero; activation, % at 8.9 µM; 0.98% of 360,000 active; AID 540308;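 active = activation above a per-plate cutoff, the mean activation of sample wells on that plate plus 3 SD, cut at about 8% in these data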
# NOD2-RIPK2 inh = inhibitors of human NOD2-RIPK2 interaction; 0.38% of 360,000 active; O43353; inhibition, % at 4.98 µM; CHO BLA complementation NOD2-RIPK2, CCF4 ratio; in the data active = inhibition above about 21%
# TLR4 MyD88 comp = TLR4-MyD88 interaction inhibition in cells; O00206+Q99836; HeLa CL3-4 TLR4/MyD88 BLA complementation, FRET ratio; inhibition, % at 8.4 µM; 0.18% of 200,000 active; AID 861; in the data active = inhibition above about 25%
# MC4R barr conf = human MC4R beta-arrestin agonism confirmation; AID 602192; U2OS MC4R beta-arrestin recruitment, luminescence; scaled DMSO 0%, Melanotan II 100%; activation, % at 8.9 µM; 31% of 2,400 active; shares compounds with MC4R ag barr;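 active = mean activation across replicates above the hit cutoff set in the earlier primary screen, cut at about 8% in these data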
# MOR-DOR barr ag = counter-screen for MC4R agonists: agonists of mu-delta opioid heterodimer. shares compounds with MC4R ag barr. U2OS PathHunter beta-arrestin, beta-gal luminescence; percent of deltorphin B response, DMSO zero. activation, % at 9.2 µM. 5.8% of 2,400 active. AID 602194;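 active = mean activation across replicates exceeds the hit threshold derived in the earlier primary screen, cut at about 18% in these data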
# Target sequence (P35372 whole entry, looked up): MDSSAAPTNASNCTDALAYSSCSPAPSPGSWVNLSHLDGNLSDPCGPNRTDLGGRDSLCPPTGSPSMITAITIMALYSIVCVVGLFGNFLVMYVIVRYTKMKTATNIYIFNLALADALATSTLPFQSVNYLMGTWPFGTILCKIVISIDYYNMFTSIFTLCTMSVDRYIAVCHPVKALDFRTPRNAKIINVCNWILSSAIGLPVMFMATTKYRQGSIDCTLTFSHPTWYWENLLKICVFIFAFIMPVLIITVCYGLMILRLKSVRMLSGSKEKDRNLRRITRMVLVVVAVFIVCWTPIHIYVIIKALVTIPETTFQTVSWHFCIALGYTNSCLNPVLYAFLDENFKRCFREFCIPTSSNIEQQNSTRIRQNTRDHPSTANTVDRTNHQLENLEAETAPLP
# Target sequence (P41143 whole entry, looked up): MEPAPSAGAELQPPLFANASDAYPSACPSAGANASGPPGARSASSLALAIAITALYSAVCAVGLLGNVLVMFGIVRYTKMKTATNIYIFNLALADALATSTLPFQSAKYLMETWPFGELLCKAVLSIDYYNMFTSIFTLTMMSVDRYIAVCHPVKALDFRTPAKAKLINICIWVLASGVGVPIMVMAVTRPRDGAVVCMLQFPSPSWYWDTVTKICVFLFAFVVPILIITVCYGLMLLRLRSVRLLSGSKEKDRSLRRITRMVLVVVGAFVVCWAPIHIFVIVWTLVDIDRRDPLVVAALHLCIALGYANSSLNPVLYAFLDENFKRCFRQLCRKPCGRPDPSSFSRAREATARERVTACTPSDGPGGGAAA
# A number is an active result; – = inactive; · = no result given.
SMILES,MC4R antagonist,TLR9-MyD88 inh,NTR1 agonist,MC4R ag barr,NOD2-RIPK2 inh,TLR4 MyD88 comp,MC4R barr conf,MOR-DOR barr ag
O=C(CSc1nc(Cc2ccccc2)nc2ccccc12)Nc1ccc2c(c1)OCCO2,–,–,–,14,–,–,–,–
COc1ccc([C@H]2C[C@@H](O)[C@H](n3cc(-c4ccc(F)cc4)nn3)CN2CC2CCCCC2)cc1,–,–,·,14,–,·,–,–
c1ccc(NC2=NCCN2CCC2CCCC2)cc1,–,–,–,–,–,·,·,·
COc1cccc(Nc2nnc(SCN3C(=O)c4ccccc4C3=O)s2)c1,–,–,–,14,–,–,–,–
COc1ccc(C(=O)OCC(=O)NC(=O)Nc2ccccc2F)c(OC)c1,–,–,–,25,–,·,–,–
CCC(=O)N1CCC2(CC1)Oc1ccc(Cl)cc1C(=O)C21CC(c2ccc(Cl)cc2)=NO1 (stereo not drawn),–,–,–,–,–,·,·,·
NC(=O)c1ccc(NC(=O)COC(=O)CC(NC(=O)c2ccccc2Cl)c2ccccc2)cc1 (stereo not drawn),–,–,–,–,–,–,·,·
CCOc1ccc(/C=C/C(=O)N(CC)CC(=O)Nc2ccc3c(c2)OCCO3)cc1OCC,–,–,–,–,–,·,·,·
CCOc1ccc2nc(SCC(=O)NC3CCCc4ccccc43)sc2c1 (stereo not drawn),–,–,–,31,–,–,–,–
O=C(NCc1ccc(C(F)(F)F)cc1)C1CC(c2ccc(C(F)(F)F)cc2)=NO1 (stereo not drawn),–,–,–,12,–,·,–,–
CN1CCN(CCc2cn3ncc(C#N)c3nc2-c2ccc(F)cc2)CC1,–,–,–,–,–,–,·,·
c1ccc(CSc2ccc(-c3ccc4c(c3)OCO4)nn2)cc1,–,–,–,29,–,–,–,–
Cc1cccc(/C=N/NC(=O)c2cc(Br)ccc2OCc2ccccc2)n1,–,–,–,13,–,·,–,–
COc1cccc(NC(=O)CN(C)C(=O)/C=C/c2cn(-c3ccccc3)nc2-c2ccc(C)cc2)c1,–,–,–,–,–,·,·,·
O=S(=O)(NCC(c1ccco1)N1CCOCC1)c1ccc(Cl)cc1 (stereo not drawn),–,–,–,–,–,–,·,·
Brc1ccc(C2=CC(c3ccco3)n3nnnc3N2)cc1 (stereo not drawn),–,–,–,–,–,·,·,·
CC1CCCCC12NC(=O)N(CC(=O)NCCc1ccc(S(N)(=O)=O)cc1)C2=O (stereo not drawn),–,–,–,–,–,·,·,·
CN(C)C(=O)c1cnc(Cc2c[nH]c3ccccc23)c(I)c1,–,·,·,–,–,·,·,·
CC(=O)Nc1cc(-c2ccc(N(C)C)cc2)cn2c(-c3ccc(F)cc3)cnc12,–,·,·,123,–,·,70,–
O=C(Nc1cc(Cl)ccc1Cl)c1ccc(OC(=O)c2ccco2)cc1,–,–,–,13,–,–,–,–
O=C1c2cccnc2C(=O)N1Cc1ccc(S(=O)(=O)N2CCN(c3ccc(Cl)cc3)CC2)cc1,–,–,–,11,–,·,–,–
O=C(Nc1ccc(F)cc1)C(c1cccc(F)c1)N1CCN(c2cccc(C(F)(F)F)n2)CC1 (stereo not drawn),·,·,·,·,–,·,·,·
COc1ccc(Cc2nnc(NC(=O)CSc3ccccc3)s2)cc1,–,–,–,13.8,–,–,–,–
Cn1c(SCc2ccccc2)nnc1-c1ccc2c(c1)OCO2,–,–,–,–,–,–,·,·
O=C(Cn1nnc(-c2ccccc2Cl)n1)N/N=C/c1ccc(-c2cccc(Cl)c2)o1,–,–,–,11,–,–,8.9,–
SMILES,MC4R antagonist,TLR9-MyD88 inh,NTR1 agonist,MC4R ag barr,NOD2-RIPK2 inh,TLR4 MyD88 comp,MC4R barr conf,MOR-DOR barr ag
CCOC(=O)[C@H]1[C@H]2COc3ccc(C)cc3[C@@H]2N2C(=O)c3cc(Br)ccc3NC(=O)[C@@]12C,–,–,–,–,–,·,·,·
COc1cccc(CNC(=O)CSc2nc3c(oc4ccccc43)c(=O)n2CC2CCCO2)c1 (stereo not drawn),–,–,–,–,–,·,·,·
CCOc1ccccc1C=NNC(=O)CCCCC(=O)NN=Cc1ccccc1OCC,–,–,·,–,–,·,·,·
CCOc1ccc(-c2nnc3n2N=C(c2ccc(OC)cc2)CS3)cc1,–,–,–,12,–,–,–,–
N#C/C(=C/c1ccc(N2CCCCC2)o1)C(=O)Nc1ccc(Cl)cc1,–,–,–,10,–,–,–,–
CC1=CC(C)(C)n2c(O)c(N=NC(N)=S)c3c(C)ccc1c32,–,–,–,–,–,–,·,·
COc1cccc(OCc2cc(C(=O)N(C)C3CCCCC3)no2)c1,–,–,·,–,–,·,·,·
O=C(COC(=O)c1cc(Br)ccc1O)Nc1ccc2c(c1)OCO2,–,–,–,10,–,·,–,–
Cc1cccc(NC(=O)c2nc[nH]c2C(=O)NCCCCCNC(=O)OC(C)(C)C)c1,–,–,–,9.7,–,·,–,–
COC(=O)C1=C(C(=O)OC)[C@@H]2N(C)c3ccccc3[C@@]23C[C@@H](CO)N=C3N1,·,·,–,·,·,·,·,·
CNc1ccc(-c2ccccc2CO)cn1,–,·,·,–,–,·,·,·
CCOC(=O)C1(N(CC)CC)Sc2cc(C)ccc2NC1=O (stereo not drawn),–,–,–,–,–,–,·,·
Cc1ccc(OCCn2c(C)c(/C=N/n3cnnc3)c3ccccc32)cc1,–,–,–,16,–,–,–,–
Cc1[nH]c2ccccc2c1/C=N/NC(=O)c1cccc([N+](=O)[O-])c1,–,·,–,–,–,–,·,·
O=C(CCCN1CCC(O)(c2cccc(C(F)(F)F)c2)CC1)c1ccc(F)cc1,–,–,–,–,–,·,·,·
CCSc1ccc(C(=O)Nc2cccc(C)n2)cc1[N+](=O)[O-],–,–,–,36,–,–,–,–
COc1ccc(-n2nc(C(=O)NCC(=O)Nc3ccccn3)c3ccccc3c2=O)cc1Cl,–,–,–,15,–,–,24,–
CS(=O)(=O)n1nc(C(=O)N2CCOCC2)nc1N,–,–,–,–,–,–,·,·
CC(C)CNc1ncnc2c1ncn2[C@H]1CN(Cc2ccc(F)cc2)C[C@@H](CO)O1,–,·,·,–,–,·,·,·
Fc1cccc(Cl)c1/C=N/Nc1c(Cl)cncc1Cl,–,–,–,10,–,–,–,–
Cc1nn(-c2nc3ccccc3s2)c(N)c1Sc1ccc(F)cc1,–,–,–,15,–,–,–,–
CC(=O)c1c(C)[nH]c(C(=O)OCC(=O)N2c3ccccc3NC(=O)C2(C)C)c1C,–,–,–,–,–,–,·,·
CCCCc1nc2sc3c(SCC(=O)NCc4ccco4)ncnc3c2c2c1CCC2,–,–,–,14,–,–,–,–
COC(=O)c1ccc2nc(-c3ccc(F)cc3)c(CC3CCCCC3)n2c1,·,·,·,·,–,·,·,·
Cc1cccc2c1nc(-c1ccccc1)n1nnnc21,–,–,–,13,–,–,–,–
